Published values from different studies.
Mode: inhibitor
CYP1A2: Cytochrome P450 1A2 (CYP1A2, Homo sapiens, UniProt P05177)
SLCO1B1: Solute carrier organic anion transporter family member 1B1 (SLCO1B1, Homo sapiens, UniProt Q9Y6L6)

SMILES | target | assay | test system | setting | endpoint | value
CC(C)(O)[C@@H]1CC[C@](C)([C@H]2[C@@H](O)C[C@@]3(C)[C@@H]4C[C@H](O[C@@H]5O[C@H](CO)[C@@H](O)[C@H](O)[C@H]5O)[C@H]5C(C)(C)[C@@H](O[C@@H]6OC[C@@H](O)[C@H](O)[C@H]6O)CC[C@@]56C[C@@]46CC[C@]23C)O1 | CYP1A2 | enzyme activity | human, liver microsomes |  | IC50 | > 200 µM
NC/C(=C\F)COc1cccc(Cn2c(=S)[nH]c(=O)c3[nH]cnc32)c1 | SLCO1B1 | transporter uptake |  | 30 µM | inhibition | < 50%
CSc1ccccc1C(=O)NCCn1cc(C(=O)NCc2cccc(C)n2)c(=O)c2cc3c(cc21)OCO3 | CYP1A2 | enzyme activity | human, liver microsomes | 20 min, without NADPH, with preincubation | IC50 | > 100 µM
CC(=O)O[C@H]1[C@H](O[C@H]2CC[C@]34C[C@]35CC[C@]3(C)[C@@H]([C@@]6(C)CC[C@@H](C(C)(C)O)O6)[C@@H](O)C[C@@]3(C)[C@@H]5C[C@H](O[C@@H]3O[C@H](CO)[C@@H](O)[C@H](O)[C@H]3O)[C@H]4C2(C)C)OC[C@@H](OC(C)=O)[C@@H]1O | CYP1A2 | enzyme activity | human, liver microsomes |  | IC50 | > 200 µM
CC[C@H](C)[C@@H]([C@@H](CC(=O)N1CCC[C@H]1[C@H](OC)[C@@H](C)C(=O)N[C@@H](Cc1ccccc1)C(=O)NCCCO)OC)N(C)C(=O)[C@@H](NC(=O)[C@H](C(C)C)N(C)C)C(C)C | Cytochrome P450 3A4 (CYP3A4, Homo sapiens, UniProt P08684) | enzyme activity |  |  | Ki | 21.8 µM
O=C(O)COc1cccc(-c2nc(Nc3ccc4[nH]ncc4c3)c3ccccc3n2)c1 | SLCO1B1 | transporter uptake, radiometric |  |  | IC50 | 0.39 µM
O=C(CCCCCCC(=O)Nc1ccccc1)NO | CYP1A2 | enzyme activity, fluorescence |  |  | IC50 | 7.28 µM
CSc1ccccc1C(=O)NCCn1cc(C(=O)NCc2cccc(C)n2)c(=O)c2cc3c(cc21)OC(F)(F)O3 | CYP1A2 | enzyme activity | human, liver microsomes | 20 min, without NADPH, with preincubation | IC50 | > 100 µM
